Bioassay records deposited in PubChem by several laboratories.
CXCR6 inh: blocks human CXCR6 beta-arrestin recruitment. O00574. CHO-K1 PathHunter CXCR6 beta-arrestin, luminescence. inhibition, % at 20 µM. 360,000 compounds, 0.36% hits; in the data active = inhibition above about 34%, passing the limit was not always enough;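 also: antagonist mode with CXCL16 agonist at 10 nM final; 0% = 10 nM CXCL16 with DMSO and 100% = unstimulated wells without agonist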
EBI2 antag: antagonists of human EBI2 receptor. EBI2 beta-arrestin recruitment, luminescence, 7a,25-OHC stimulated. AID 651636. P32249. 360,000 compounds, 0.81% hits. inhibition, % at 5 µM; in the data active = inhibition above about 38%;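 also: enzyme fragment complementation signal reports receptor beta-arrestin coupling in cells; 0% = agonist plus DMSO wells and 100% = wells without agonist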
Target sequence (P32249 whole entry, looked up, the tested form may be a part): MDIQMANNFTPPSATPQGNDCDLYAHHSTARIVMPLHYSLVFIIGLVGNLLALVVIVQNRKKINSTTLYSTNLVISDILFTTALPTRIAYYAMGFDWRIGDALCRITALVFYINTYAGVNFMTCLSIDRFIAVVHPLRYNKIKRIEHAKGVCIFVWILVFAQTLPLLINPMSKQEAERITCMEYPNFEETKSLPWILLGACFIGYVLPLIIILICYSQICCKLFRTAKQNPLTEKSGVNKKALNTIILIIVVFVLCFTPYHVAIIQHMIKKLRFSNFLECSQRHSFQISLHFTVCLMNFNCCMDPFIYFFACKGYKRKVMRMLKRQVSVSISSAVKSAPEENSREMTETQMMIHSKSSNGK
CCR6 antag: antagonists of human CCR6 receptor | P51684 | CHO-K1 CCR6 PathHunter beta-arrestin, luminescence, CCL20-stimulated | inhibition, % at 20 µM | 340,000 compounds, 0.49% hits;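 active = compounds whose inhibition of the agonist-driven luminescence signal at 20 µM reaches about 50%, limit read from the data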;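 also: cells stimulated with CCL20 at 14 nM final; plate controls were DMSO with CCL20 for no effect and DMSO without agonist for full effect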
Target sequence (P51684 whole entry, looked up): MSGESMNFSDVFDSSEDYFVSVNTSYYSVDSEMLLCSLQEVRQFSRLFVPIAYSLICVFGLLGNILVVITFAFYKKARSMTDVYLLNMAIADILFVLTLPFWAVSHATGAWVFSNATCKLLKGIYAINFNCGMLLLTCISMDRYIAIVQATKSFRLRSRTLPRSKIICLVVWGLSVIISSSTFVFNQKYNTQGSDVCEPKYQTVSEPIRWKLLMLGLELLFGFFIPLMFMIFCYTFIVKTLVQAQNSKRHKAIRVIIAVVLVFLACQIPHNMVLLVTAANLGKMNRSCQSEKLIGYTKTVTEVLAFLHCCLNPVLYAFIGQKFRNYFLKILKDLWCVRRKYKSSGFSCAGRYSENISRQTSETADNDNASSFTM
APJ antagonist: APJ receptor antagonism; P35414; CHO-K1 APJ beta-arrestin complementation, luminescence; inhibition, % at 20 µM; 330,000 compounds, 0.32% hits; AID 2521;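 active = inhibition above about 40% at 20 µM, limit read from the data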;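 also: cells challenged with 10 nM apelin-13 agonist together with compound; plate controls were apelin-13 plus DMSO wells for no effect and DMSO wells lacking apelin-13 for full effect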
APJ agonist: activates the human apelin receptor APJ. P35414. 330,000 compounds, 0.11% hits. CHO-K1 APJ PathHunter beta-arrestin, luminescence; 0% DMSO wells, 100% apelin. activation, % at 20 µM;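 active = activation more than six SD over the plate average, tested at 20 µM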;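 also: 0% = DMSO alone and 100% = apelin-13 at 10 nM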
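Test system – PathHunter CHO-K1 APJ (AGTRL-1) beta-arrestin reporter cells · Input – 1000 cells/well · Compound – single test compound dose, 20 µM final, 1% DMSO · Times – compound stimulation 90 min at 25 °C, detection 60 min · Technique – beta-gal luminescence · Read-out basis – APJ–arrestin association signal · Control set – negative DMSO alone, positive Apelin-13 at 10 nM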
HTR2A ag: activates the mouse 5-HT2A serotonin receptor; P35363; CHO-K1 mHTR2A beta-arrestin complementation, luminescence; percent of 30 µM serotonin response; activation, % at 7.6 µM; 360,000 compounds, 0.66% hits;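 active = activation above a run cutoff, the mean activation of all tested compounds plus 3 SD, cut at about 14% in these data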;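 also: 0% = plate median of compound wells and 100% = 30 µM serotonin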
EBI2 conf: confirmation of human EBI2 receptor antagonists; shares compounds with EBI2 antag; AID 651997; 2,400 compounds, 29% hits; inhibition, % at 5 µM; EBI2 beta-arrestin luminescence, 7a,25-OHC antagonism;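 active = inhibition of at least 50%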
EBI2 agonist: activates EBI2, counter-screen for EBI2 antagonists; shares compounds with EBI2 antag; EBI2-expressing cells, agonist mode, luminescence, 60 min; 0% vehicle, 100% 7α,25-dihydroxycholesterol control; activation, % at 5 µM; 2,400 tested, under 10 active; AID 652000;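 active = activation of at least 50%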
bGal counter: inhibits E. coli beta-galactosidase, counter-screen for EBI2 antagonists | 2,400 compounds, 1% hits | AID 652176 | inhibition, % at 5 µM | shares compounds with EBI2 antag | purified beta-galactosidase, luminescent Galacton Star, 15 min;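 active = replicate-average signal at least 3 plate SD below neutral wells, shown as high inhibition, flagging enzyme-inhibiting false positives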;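 also: 0% = DMSO wells with enzyme and 100% = wells lacking enzyme; higher means stronger loss of beta-gal luminescence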
* = called active by the depositor; . = no result shown. Most compounds without a hit are left out; they make up all but 2.1% or so of the library.

SMILES	CXCR6 inh	EBI2 antag	CCR6 antag	APJ antagonist	APJ agonist	HTR2A ag	EBI2 conf	EBI2 agonist	bGal counter
O=C(c1ccc(-c2ccccc2)cc1)N1CCN(c2ccc3c(c2)C2CC3CCN2C(=O)OCc2ccccc2)CC1 (configuration not stated)	7.7	54.0*	.	.	.	-0.7	40.5	0.8	7.4
Cc1nc(CS(=O)(=O)c2ccccc2)cc(Sc2ccc(Cl)cc2)n1	-0.9	45.9*	26.2	-3.8	-0.9	1.4	28.7	-1.3	-10.9
COc1ccc(-c2c(C#N)c(N)nc3sc(C(=O)c4ccccc4)c(N)c23)cc1	5.1	48.8*	21.8	.	.	-1.1	42.5	-1.4	-7.6
O=C(NCc1ccc2c(c1)OCO2)c1cc([N+](=O)[O-])ccc1N1CCCCC1	4.0	83.2*	15.6	14.1	-4.3	-3.4	62.3*	-1.8	-13.9
Cc1oc(C(C)(C)C)cc1C(=O)NC1CCN(Cc2ccccc2)CC1	0.4	-5.7	-7.0	11.6	-2.0	-8.4	.	.	.
COc1ccccc1N1CCN(C(=O)/C=C/c2ccc3c(c2)OCO3)CC1	-6.9	78.4*	9.4	3.8	-1.0	-2.5	55.6*	-0.6	-9.3
Cc1nc(C)c(-c2csc(Nc3ccc(F)cc3)n2)s1	2.8	46.0*	15.5	-1.3	2.7	-4.0	51.8*	3.1	3.0
COc1ccc(C(C(=O)NCC2CCCO2)N(C(=O)c2snc(C(N)=O)c2N)c2ccc(C)cc2)cc1OC (configuration not stated)	4.4	6.8	-5.1	6.2	-2.7	8.8	.	.	.
Cc1cccc(C2=NNC(=O)C(c3ccc(Cl)cc3)C2)c1 (configuration not stated)	-1.6	23.5	-2.4	16.0	-3.0	2.3	.	.	.
COc1ccc2cc(C(=O)N3CCN(Cc4ccc5c(c4)OCO5)CC3)[nH]c2c1	-9.0	85.6*	13.5	-16.6	-0.7	-13.7	58.9*	0.4	6.3
CCOC(=O)[C@H]1[C@H]2COc3ccc(Cl)cc3[C@@H]2N2C(=O)c3cc(F)c(F)cc3NC(=O)[C@@]12C	9.5	-8.5	-2.6	-6.3	2.5	1.5	.	.	.
CC(=O)N1CCOc2ccc(S(=O)(=O)N3CCC(C(=O)NCc4ccccc4)CC3)cc21	1.3	64.6*	-6.4	2.9	-2.2	-5.8	49.9	0.2	-14.0
CCOc1ccc(OCC(=O)Nc2ccccc2N2CCCC2)cc1	-5.8	3.7	3.3	9.5	-6.9	-3.9	.	.	.
Cn1nnc2c(sc3nc(N4CCOCC4)c4c(c32)CCCC4)c1=O	9.2	48.9*	2.7	13.1	-3.5	-1.8	38.1	-1.0	-19.0
CCc1ccc(NC(=O)N2CCC(c3ccccc3)C2)cc1 (configuration not stated)	-0.4	82.5*	16.7	-1.5	-6.1	-0.3	63.0*	-0.1	5.8
Cn1cc(S(=O)(=O)N2CCc3ccccc32)cc1C(=O)Nc1ccc(Cl)cc1	-6.3	45.6*	23.7	-1.8	2.5	5.1	13.7	-1.4	-11.2
c1ccc2c(OCCCN3CCCCCC3)cccc2c1	7.0	3.3	0.0	4.6	-2.8	2.9	.	.	.
Cc1nc(N/N=C/c2ccc(O)cc2)c2cnn(-c3ccccc3)c2n1	-3.9	52.8*	-6.8	3.9	-0.8	-0.1	27.9	-0.8	-7.1
COc1cccc(/C=N/n2c(N)c(S(=O)(=O)c3cccs3)c3nc4ccccc4nc32)c1	0.8	5.0	7.3	-5.9	-4.1	-0.4	.	.	.
Clc1cccc(Nc2nc(-c3cccnc3)cs2)c1	-1.0	48.3*	-7.0	0.2	-0.2	-5.7	53.0*	-0.4	7.3
Cc1ccc(C(=O)CNc2ccc(Cl)cc2)cc1	52.7*	57.1*	71.1*	101.9*	-6.1	-1.6	75.8*	-3.1	2.1
CC1CCN(C(=O)CN2c3cccc4cccc(c34)S2(=O)=O)CC1	2.2	4.1	3.6	-15.0	-2.6	2.2	.	.	.
CC(C)Nc1nc(NCCOc2ccccc2Cl)c2sc(-c3ccccc3)cc2n1	8.7	51.8*	.	.	.	-4.3	30.1	0.1	-14.8
CCOP(=O)(OCC)C(Nc1ccc(C(=O)O)cc1)c1ccccc1 (configuration not stated)	4.8	-5.9	5.8	4.1	-4.2	6.4	.	.	.
CCC(C)N(C(=O)Cn1c(=O)cnc2ccccc21)C1CCS(=O)(=O)C1 (configuration not stated)	-6.3	7.7	0.2	2.1	3.4	-5.8	.	.	.
SMILES	CXCR6 inh	EBI2 antag	CCR6 antag	APJ antagonist	APJ agonist	HTR2A ag	EBI2 conf	EBI2 agonist	bGal counter
COc1ccc(C2=NOC(Cn3nc(C(=O)NCc4ccc(C)cc4)cc3-c3ccccc3)C2)cc1 (configuration not stated)	3.1	44.0*	12.5	10.1	13.1	-5.2	39.1	-1.2	-9.0
O=C(Nc1ccc(Br)cc1F)c1nc[nH]c1C(=O)N1CCc2ccccc2C1	15.4	-8.5	.	.	.	-0.1	.	.	.
CCC(=O)NCCc1cc2ccc(C)cc2[nH]c1=O	-1.6	-3.1	-7.2	2.0	-1.4	-0.9	.	.	.
CCc1cc2cc(C(=O)N3CCN(Cc4ccccc4)CC3)sc2s1	-4.0	96.5*	7.5	-1.9	-2.7	-4.2	85.2*	0.6	5.1
Cc1cc(Cl)ccc1OCC(=O)N1CCN(c2ncccn2)CC1	9.8	55.8*	6.6	7.2	-2.5	2.5	36.2	-0.4	-18.0
CNc1nnc(SCC(=O)N2c3ccccc3NC(=O)CC2C)s1 (configuration not stated)	0.5	-11.6	-4.1	0.9	-2.3	5.1	.	.	.
Cc1ccc(NCC(=O)N2CCN(S(=O)(=O)c3ccccc3)CC2)cc1F	-13.9	87.5*	15.1	-5.9	-4.8	10.1	48.3	-0.7	-9.4
Cc1ccc(-c2nc(S(=O)(=O)c3ccc(F)cc3)c(SCC(=O)NCC3CCCO3)o2)cc1 (configuration not stated)	-1.6	0.4	-12.8	9.9	-11.6	-0.8	.	.	.
Cc1cccc(C)c1NC(=O)C(=O)NCCOc1ccc(Cl)cc1	-2.3	51.3*	-9.7	7.7	-3.0	-4.8	25.4	0.6	4.0
COc1ccc(/C=C/C(=O)c2ccc(OC)cc2OC)cc1	3.6	25.2	11.2	6.1	-3.4	-2.7	.	.	.
CN(c1ccc(C(=O)Nc2ccc(Cl)cn2)cc1)S(=O)(=O)c1ccccc1	-0.8	50.4*	16.1	-0.2	-2.5	-1.0	55.5*	0.0	3.6
COC(=O)c1cc(=O)n(Cc2ccco2)c(=Nc2ccc(F)cc2)s1	12.5	16.0	26.0	23.0	-7.7	1.7	.	.	.
C=CC1=CCN(S(=O)(=O)C(C)(C)C)[C@H]1CCO	-4.6	-3.8	.	.	.	-1.0	.	.	.
